The results in this text go back to ChEMBL document CHEMBL2157934, “Pyrrolidinyl phenylurea derivatives as novel CCR3 antagonists” (Bioorg Med Chem Lett, 2012).

The structures appear in SMILES notation. Active and inactive are the calls of the source. The rule behind the calls is not given here.

Series [1] concerns the target T1, C-C chemokine receptor type 3 (Homo sapiens, UniProt P51677).
T1 sequence (P51677 whole entry): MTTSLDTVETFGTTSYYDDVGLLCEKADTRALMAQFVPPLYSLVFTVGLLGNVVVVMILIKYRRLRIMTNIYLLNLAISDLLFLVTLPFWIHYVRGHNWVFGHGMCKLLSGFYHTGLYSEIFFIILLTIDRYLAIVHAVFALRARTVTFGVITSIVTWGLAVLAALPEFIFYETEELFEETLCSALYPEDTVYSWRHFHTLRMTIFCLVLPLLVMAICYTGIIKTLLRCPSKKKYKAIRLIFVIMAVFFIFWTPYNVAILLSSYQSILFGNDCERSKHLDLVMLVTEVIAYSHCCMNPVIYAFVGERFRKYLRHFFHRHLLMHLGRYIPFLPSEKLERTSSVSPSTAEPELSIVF
The experiment in a line: Antagonist activity at CCR3 receptor. It is filed as functional.

Series [2] can be described thus: Oral bioavailability in cynomolgus monkey. Type of series: ADME, organism-based, Macaca fascicularis. Particulars: in vivo.
Series [3] addresses T2, C-C chemokine receptor type 3 (Homo sapiens) (UniProt P51677).
T2 sequence (whole entry): T1 sequence (P51677 whole entry)
The experiment in a line: (§1) Antagonist activity at CCR3 receptor in human eosinophils assessed as inhibition of CCL11-induced degranulation after 4 hrs by ELISA. Type of series: functional. Summed up:
(§2)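 Eosinophils isolated from peripheral blood of normal human volunteers; wells pre-blocked with 2.5% BSA in PBS, 2 h, 37 °C. 5 × 10^5 cells in RPMI 1640 with 0.5% BSA, with or without 0.6 nM human CCL11 and varying antagonist concentrations, incubated 4 h at 37 °C, 5% CO2. Supernatant EDN quantified by ELISA; IC50 from dose-response.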

Series [4] deals with T1, C-C chemokine receptor type 3. The series is described as §1. It is filed as functional. An outline of the steps:
as §2

In series [5] the target is T3, C-C chemokine receptor type 1 (Homo sapiens) (UniProt P32246).
T3 sequence (whole entry): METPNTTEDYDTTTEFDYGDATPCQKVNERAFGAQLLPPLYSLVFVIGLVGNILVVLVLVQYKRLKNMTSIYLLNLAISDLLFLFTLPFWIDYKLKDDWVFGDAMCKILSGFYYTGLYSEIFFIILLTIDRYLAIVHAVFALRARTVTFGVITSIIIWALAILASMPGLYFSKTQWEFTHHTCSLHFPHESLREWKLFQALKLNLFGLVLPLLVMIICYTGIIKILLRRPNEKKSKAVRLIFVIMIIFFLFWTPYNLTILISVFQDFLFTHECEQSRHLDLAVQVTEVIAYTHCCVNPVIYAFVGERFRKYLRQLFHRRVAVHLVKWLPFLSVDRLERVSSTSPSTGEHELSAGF
The experiment in a line: Inhibition of CCR1 receptor at 10 uM.

Series [6] deals with C-C chemokine receptor type 2 (Homo sapiens) (UniProt P41597). The experiment in a line: Inhibition of CCR2 receptor at 10 uM.
The target of series [7] is C-C chemokine receptor type 5 (Homo sapiens) (UniProt P51681). The experiment in a line: Inhibition of CCR5 receptor at 10 uM.
Chain of C-C chemokine receptor type 5 (Homo sapiens) (P51681 whole entry, looked up): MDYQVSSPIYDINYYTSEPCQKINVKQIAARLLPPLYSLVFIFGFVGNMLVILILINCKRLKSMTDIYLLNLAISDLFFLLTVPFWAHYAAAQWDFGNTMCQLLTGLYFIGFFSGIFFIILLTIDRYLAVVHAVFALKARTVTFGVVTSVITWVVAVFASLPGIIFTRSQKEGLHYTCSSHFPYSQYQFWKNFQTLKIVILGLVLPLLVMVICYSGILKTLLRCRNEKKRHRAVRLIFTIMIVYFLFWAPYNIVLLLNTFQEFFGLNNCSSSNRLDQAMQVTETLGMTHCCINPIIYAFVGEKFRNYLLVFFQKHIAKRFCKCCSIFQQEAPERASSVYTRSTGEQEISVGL

Chain of C-C chemokine receptor type 2 (Homo sapiens) (P41597 whole entry, looked up): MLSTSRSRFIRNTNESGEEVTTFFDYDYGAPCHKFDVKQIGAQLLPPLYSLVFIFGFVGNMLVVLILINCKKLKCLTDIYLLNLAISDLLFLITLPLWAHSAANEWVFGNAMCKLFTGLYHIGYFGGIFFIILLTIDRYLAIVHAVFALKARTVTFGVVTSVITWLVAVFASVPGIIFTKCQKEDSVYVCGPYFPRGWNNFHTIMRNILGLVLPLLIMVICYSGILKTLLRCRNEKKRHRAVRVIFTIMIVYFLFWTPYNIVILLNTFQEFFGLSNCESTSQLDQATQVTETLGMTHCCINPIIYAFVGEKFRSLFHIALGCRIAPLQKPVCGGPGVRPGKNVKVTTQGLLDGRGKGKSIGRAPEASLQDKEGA

Regarding `NC(=O)COc1ccccc1NC(=O)N[C@@H]1CCN(Cc2ccc3cc(F)ccc3c2)C1`, the half-inhibitory concentration (IC50) (in general, the concentration that inhibits the measured activity by half) in series [1] is 110 nM.
Regarding `COCCOc1ccccc1NC(=O)N[C@@H]1CCN(Cc2ccc3cc(F)ccc3c2)C1`, it took 71 nM to reach half-maximal inhibition in series [1] (IC50).
The same measure, in the same setting: with `CS(=O)(=O)N1CCC(NC(=O)N[C@@H]2CCN(Cc3ccc4cc(F)ccc4c3)C2)CC1` the figure was 14 nM.
On to `O=C(Nc1ccccc1OCCO)N[C@@H]1CCN(Cc2ccc3cc(F)ccc3c2)C1`, for which the bioavailability (usually the share of a dose that reaches the circulation, judged against a reference dose that is usually intravenous) in series [2] was found to be 22%. Further, the IC50 in series [1] amounted to 1.7 nM; in series [4] it was 0.87 nM. Moreover, the inhibition result in series [3] was “Dose-dependent effect”. Moreover, the inhibition entry in series [5], in series [6] and in series [7] was “inactive” each time.
As for `COCc1ccccc1NC(=O)N[C@@H]1CCN(Cc2ccc3cc(F)ccc3c2)C1`, in series [1], the 50% inhibitory concentration (IC50) was found to be 44 nM.
`O=C(Nc1ccccc1CCCO)N[C@@H]1CCN(Cc2ccc3cc(F)ccc3c2)C1` had an IC50 in series [1] of 24 nM.
Still for that read-out and setting: with `O=C(NC1CCN(Cc2ccccc2)CC1)N1CCCN(Cc2ccc3cc(F)ccc3c2)CC1` the figure was 380 nM; with `O=C(NC1CCCCC1)N[C@@H]1CCN(Cc2ccc3cc(F)ccc3c2)C1`, 41 nM; with `O=C(Nc1ccccc1OCCOCCO)N[C@@H]1CCN(Cc2ccc3cc(F)ccc3c2)C1`, 110 nM.
Consider `O=C(Nc1ccccc1CCO)N[C@@H]1CCN(Cc2ccc3cc(F)ccc3c2)C1`, for which, in series [1], the IC50 came out at 12 nM.
Still for that read-out and setting: next, `O=C(Nc1ccc(OCCO)cc1)N[C@@H]1CCN(Cc2ccc3cc(F)ccc3c2)C1`: 71 nM.
The same measure, in the same setting: next, `O=C(Nc1ccccc1OCCCCO)N[C@@H]1CCN(Cc2ccc3cc(F)ccc3c2)C1`: 51 nM; `O=C1OC2(CCN(Cc3ccc4cc(F)ccc4c3)CC2)c2ccccc2N1Cc1ccccc1`: 2000 nM; `O=C(Nc1ccccc1OCCCO)N[C@@H]1CCN(Cc2ccc3cc(F)ccc3c2)C1`: 50 nM.
The compound `O=C1N(CCc2ccccc2)CCC12CCN(Cc1ccc3cc(F)ccc3c1)CC2` yielded an IC50 in series [1] of 600 nM.
`O=C(Nc1ccccc1)N[C@@H]1CCN(Cc2ccc3cc(F)ccc3c2)C1`: the IC50 in series [1] turned out to be 50 nM.
As to `CN(C)CCOc1ccccc1NC(=O)N[C@@H]1CCN(Cc2ccc3cc(F)ccc3c2)C1`, in series [1], inhibition was half-maximal at 50 nM (IC50).
Still for that read-out and setting: with `O=C(Nc1ccccc1COCCO)N[C@@H]1CCN(Cc2ccc3cc(F)ccc3c2)C1` the figure was 9.9 nM; with `O=C(Nc1cccc(OCCO)c1)N[C@@H]1CCN(Cc2ccc3cc(F)ccc3c2)C1`, 28 nM; with `O=C(NC1CCN(S(=O)(=O)c2ccccc2O)CC1)N[C@@H]1CCN(Cc2ccc3cc(F)ccc3c2)C1`, 2.4 nM.
On to `CN(C)C(=O)COc1ccccc1NC(=O)N[C@@H]1CCN(Cc2ccc3cc(F)ccc3c2)C1`, for which inhibition in series [1] was half-maximal at 190 nM (IC50).
In turn, `O=C(NC1CCN(S(=O)(=O)c2ccccc2O)CC1)N1CCCN(Cc2ccc3cc(F)ccc3c2)CC1` gave an IC50 in series [1] of 25 nM.
